Measured values reported in ChEMBL document CHEMBL1275251, “Mutant selection window and characterization of allelic diversity for ciprofloxacin-resistant mutants of Rhodococcus equi” (Antimicrob Agents Chemother, 2010).
In brackets after ≈: the same amount, converted by molar mass. Activity calls are given as the source filed them. No cut-off for these calls is given here.

Columns and labels:
Prescottella equi [1] = assay: Antibacterial activity against Rhodococcus equi ATCC 6939T harboring GyrA Ser83Arg mutation selected on 8 ug/ml of compound treated culture by broth microdilution method; assay type: functional; conditions: Rhodococcus (subgen. Prescottella) equi
How it was run: (§1)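 Mutants were selected by plating at least 1 × 10^10 cells, grown 48 h at 35°C in brain heart infusion broth, on ciprofloxacin-containing Columbia blood agar base for 4 days at 35°C. Each was confirmed by two passages at the selecting concentration and one drug-free passage. MIC was then read by broth microdilution in cation-supplemented Mueller-Hinton broth per CLSI M24-A. Each experiment was done twice.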

Prescottella equi [2] = assay: Antibacterial activity against Rhodococcus equi ATCC 6939T harboring GyrA Ser83Arg mutation selected on 12 ug/ml of compound treated culture by broth microdilution method; assay type: functional; conditions: Rhodococcus (subgen. Prescottella) equi; how it was run: as §1
Prescottella equi [3] = assay: Antibacterial activity against Rhodococcus equi ATCC 6939T harboring GyrA Ser83Arg mutation selected on 16 ug/ml of compound treated culture by broth microdilution method; assay type: functional; conditions: Rhodococcus (subgen. Prescottella) equi; how it was run: as §1
Prescottella equi [4] = assay: Antibacterial activity against Rhodococcus equi W5234 selected on 1 ug/ml of compound treated culture by broth microdilution method; assay type: functional; conditions: Rhodococcus (subgen. Prescottella) equi; how it was run: as §1
Prescottella equi [5] = assay: Antibacterial activity against Rhodococcus equi W5234 selected on 2 ug/ml of compound treated culture by broth microdilution method; assay type: functional; conditions: Rhodococcus (subgen. Prescottella) equi; how it was run: as §1
Prescottella equi [6] = assay: Antibacterial activity against Rhodococcus equi W5234 selected on 8 ug/ml of compound treated culture by broth microdilution method; assay type: functional; conditions: Rhodococcus (subgen. Prescottella) equi; how it was run: as §1
Prescottella equi [7] = assay: Antibacterial activity against Rhodococcus equi W5234 selected on 4 ug/ml of compound treated culture by broth microdilution method; assay type: functional; conditions: Rhodococcus (subgen. Prescottella) equi; how it was run: as §1
Prescottella equi [8] = assay: Antibacterial activity against Rhodococcus equi W5234 harboring GyrB Asn464Asp mutation selected on 1 ug/ml of compound treated culture by broth microdilution method; assay type: functional; conditions: Rhodococcus (subgen. Prescottella) equi; how it was run: as §1
Prescottella equi [9] = assay: Antibacterial activity against Rhodococcus equi W5234 harboring GyrA Gly81Cys mutation selected on 4 ug/ml of compound treated culture by broth microdilution method; assay type: functional, organism-based; how it was run: as §1
Prescottella equi [10] = assay: Antibacterial activity against Rhodococcus equi W5234 harboring GyrA Asp87Tyr mutation selected on 4 ug/ml of compound treated culture by broth microdilution method; assay type: functional; conditions: Rhodococcus (subgen. Prescottella) equi; how it was run: as §1
Prescottella equi [11] = assay: Antibacterial activity against Rhodococcus equi W5234 harboring GyrA Asp87His mutation selected on 6 ug/ml of compound treated culture by broth microdilution method; assay type: functional; conditions: Rhodococcus (subgen. Prescottella) equi; how it was run: as §1
Prescottella equi [12] = assay: Antibacterial activity against Rhodococcus equi W5234 harboring GyrA Asp87Asn mutation selected on 4 ug/ml of compound treated culture by broth microdilution method; assay type: functional; conditions: Rhodococcus (subgen. Prescottella) equi; how it was run: as §1
Prescottella equi [13] = assay: Antibacterial activity against Rhodococcus equi W5234 harboring GyrA Asp87Asn mutation selected on 6 ug/ml of compound treated culture by broth microdilution method; assay type: functional, organism-based; how it was run: as §1
Prescottella equi [14] = assay: Antibacterial activity against Rhodococcus equi W5234 harboring GyrA Asp87Asn mutation selected on 8 ug/ml of compound treated culture by broth microdilution method; assay type: functional, organism-based; how it was run: as §1
Prescottella equi [15] = assay: Antibacterial activity against Rhodococcus equi W5234 harboring GyrA Asp87Gly mutation selected on 4 ug/ml of compound treated culture by broth microdilution method; assay type: functional, organism-based; how it was run: as §1
Prescottella equi [16] = assay: Antibacterial activity against Rhodococcus equi W5234 harboring GyrA Asp87Gly mutation selected on 6 ug/ml of compound treated culture by broth microdilution method; assay type: functional; conditions: Rhodococcus (subgen. Prescottella) equi; how it was run: as §1
Prescottella equi [17] = assay: Antibacterial activity against Rhodococcus equi W5234 harboring GyrA Asp87Gly mutation selected on 8 ug/ml of compound treated culture by broth microdilution method; assay type: functional, organism-based; how it was run: as §1
Prescottella equi [18] = assay: Antibacterial activity against Rhodococcus equi W5234 harboring GyrA Ser83Ile mutation selected on 4 ug/ml of compound treated culture by broth microdilution method; assay type: functional; conditions: Rhodococcus (subgen. Prescottella) equi; how it was run: as §1
Prescottella equi [19] = assay: Antibacterial activity against Rhodococcus equi W5234 harboring GyrA Ser83Ile mutation selected on 8 ug/ml of compound treated culture by broth microdilution method; assay type: functional; conditions: Rhodococcus (subgen. Prescottella) equi; how it was run: as §1
Prescottella equi [20] = assay: Antibacterial activity against Rhodococcus equi W5234 harboring GyrA Ser83Ile mutation selected on 12 ug/ml of compound treated culture by broth microdilution method; assay type: functional; conditions: Rhodococcus (subgen. Prescottella) equi; how it was run: as §1
Prescottella equi [21] = assay: Antibacterial activity against Rhodococcus equi W5234 harboring GyrA Ser83Ile mutation selected on 16 ug/ml of compound treated culture by broth microdilution method; assay type: functional, organism-based; how it was run: as §1
Prescottella equi [22] = assay: Antibacterial activity against Rhodococcus equi W5234 harboring GyrA Ser83Arg mutation selected on 2 ug/ml of compound treated culture by broth microdilution method; assay type: functional; conditions: Rhodococcus (subgen. Prescottella) equi; how it was run: as §1
Prescottella equi [23] = assay: Antibacterial activity against Rhodococcus equi W5234 harboring GyrA Ser83Arg mutation selected on 4 ug/ml of compound treated culture by broth microdilution method; assay type: functional; conditions: Rhodococcus (subgen. Prescottella) equi; how it was run: as §1
Prescottella equi [24] = assay: Antibacterial activity against Rhodococcus equi W5234 harboring GyrA Ser83Arg mutation selected on 6 ug/ml of compound treated culture by broth microdilution method; assay type: functional; conditions: Rhodococcus (subgen. Prescottella) equi; how it was run: as §1
Prescottella equi [25] = assay: Antibacterial activity against Rhodococcus equi W5234 harboring GyrA Ser83Arg mutation selected on 8 ug/ml of compound treated culture by broth microdilution method; assay type: functional; conditions: Rhodococcus (subgen. Prescottella) equi; how it was run: as §1

**Q.** With `O=C(O)c1cn(C2CC2)c2cc(N3CCNCC3)c(F)cc2c1=O` [CIPROFLOXACIN] as the compound, how does the MIC (Prescottella equi [1]) read?
**A.** 64 µg/mL (≈ 193 µM)

**Q.** And the MIC (Prescottella equi [2])?
**A.** 128 µg/mL (≈ 386 µM)

**Q.** What about the MIC (Prescottella equi [3]) of the same compound?
**A.** 32 µg/mL (≈ 96.6 µM)

**Q.** What about the MIC (Prescottella equi [4]) of the same compound?
**A.** 2 µg/mL (≈ 6.04 µM)

**Q.** What about the MIC (Prescottella equi [5]) of the same compound?
**A.** 2 µg/mL (≈ 6.04 µM)

**Q.** What about the MIC (Prescottella equi [6]) of the same compound?
**A.** 16 µg/mL (≈ 48.3 µM)

**Q.** What about the MIC (Prescottella equi [7]) of the same compound?
**A.** 8 µg/mL (≈ 24.1 µM)

**Q.** What about the MIC (Prescottella equi [8]) of the same compound?
**A.** 4 µg/mL (≈ 12.1 µM)

**Q.** What about the MIC (Prescottella equi [9]) of the same compound?
**A.** inactive

**Q.** And the MIC (Prescottella equi [10])?
**A.** 8 µg/mL (≈ 24.1 µM)

**Q.** What about the MIC (Prescottella equi [11]) of the same compound?
**A.** 16 µg/mL (≈ 48.3 µM)

**Q.** And the MIC (Prescottella equi [12])?
**A.** 16 µg/mL (≈ 48.3 µM)

**Q.** And the MIC (Prescottella equi [13])?
**A.** inactive

**Q.** What about the MIC (Prescottella equi [14]) of the same compound?
**A.** inactive

**Q.** What about the MIC (Prescottella equi [15]) of the same compound?
**A.** inactive

**Q.** And the MIC (Prescottella equi [16])?
**A.** 16 µg/mL (≈ 48.3 µM)

**Q.** What about the MIC (Prescottella equi [17]) of the same compound?
**A.** inactive

**Q.** And the MIC (Prescottella equi [18])?
**A.** 32 µg/mL (≈ 96.6 µM)

**Q.** And the MIC (Prescottella equi [19])?
**A.** 32 µg/mL (≈ 96.6 µM)

**Q.** What about the MIC (Prescottella equi [20]) of the same compound?
**A.** 64 µg/mL (≈ 193 µM)

**Q.** What about the MIC (Prescottella equi [21]) of the same compound?
**A.** inactive

**Q.** And the MIC (Prescottella equi [22])?
**A.** 8 µg/mL (≈ 24.1 µM)

**Q.** What about the MIC (Prescottella equi [23]) of the same compound?
**A.** 32 µg/mL (≈ 96.6 µM)

**Q.** And the MIC (Prescottella equi [24])?
**A.** 32 µg/mL (≈ 96.6 µM)

**Q.** What about the MIC (Prescottella equi [25]) of the same compound?
**A.** 32 µg/mL (≈ 96.6 µM)
